In ChEMBL document CHEMBL1153956, “Synthesis of protein tyrosine phosphatase 1B inhibitors: model validation and docking studies” (Bioorg Med Chem Lett, 2009):

What was measured:
[1] = test system: Rattus norvegicus; assay: Antidiabetic activity in streptozotocin-induced diabetic Sprague-Dawley rat model assessed as reduction in blood glucose level at 100 mg/kg; type: functional; set-up: scale not given: the % may be the effect or the level left
Method in brief: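 Streptozotocin-induced diabetic rats received compound, vehicle or metformin as reference standard. Blood glucose was monitored before dosing and up to 24 h after administration. Activity is expressed as percent sugar-lowering effect.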

[2] = molecular target: T1, Tyrosine-protein phosphatase non-receptor type 1 (Homo sapiens) (UniProt P18031); assay: Inhibition of PTP1B at 100 uM
T1 sequence (whole entry): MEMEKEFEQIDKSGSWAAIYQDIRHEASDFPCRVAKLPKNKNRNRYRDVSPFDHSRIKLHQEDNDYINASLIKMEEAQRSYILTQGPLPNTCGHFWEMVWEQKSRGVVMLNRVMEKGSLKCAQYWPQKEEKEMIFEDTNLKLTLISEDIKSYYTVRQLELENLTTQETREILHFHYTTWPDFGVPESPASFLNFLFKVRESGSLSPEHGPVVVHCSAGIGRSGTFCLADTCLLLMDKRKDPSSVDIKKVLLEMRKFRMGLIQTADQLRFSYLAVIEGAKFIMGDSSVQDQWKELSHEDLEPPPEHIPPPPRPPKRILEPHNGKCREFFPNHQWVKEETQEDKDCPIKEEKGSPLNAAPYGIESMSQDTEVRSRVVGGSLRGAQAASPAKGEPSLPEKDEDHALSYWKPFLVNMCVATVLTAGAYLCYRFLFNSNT
Method in brief: (§1)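 PTP1B was pre-incubated with test compound for 10 min in the reaction system, at graded doses for IC50 or at a single fixed concentration for percent inhibition. Residual activity was measured by the Goldstein method with 10 mM PNPP in 50 mM HEPES pH 7.0 containing 1 mM EDTA and DTT. Peroxovanadate served as control. The reaction was stopped with 0.1 N NaOH and read at 410 nm. p-Nitrophenolate was quantified using ε = 1.78 × 10⁴ M⁻¹ cm⁻¹.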

[3] = test system: Rattus norvegicus; assay: Antidiabetic activity in sucrose loaded Sprague-Dawley rat model assessed as reduction in blood glucose level at 100 mg/kg; type: functional; set-up: scale not given: the % may be the effect or the level left
[4] = molecular target: T2, Tyrosine-protein phosphatase non-receptor type 1 (Homo sapiens, UniProt P18031); assay: Inhibition of PTP1B; method in brief: as §1
T2 sequence (P18031 whole entry): T1 sequence (whole entry)

Structure (SMILES) | Activity [1] [%] | inhibition [2] [%] | Activity [3] [%] | IC50 [4] [µM]
COc1ccc(CCNC(=O)Cc2ccccc2[N+](=O)[O-])cc1 | 17.5 | 62.5 | 19.8 | 87
COc1ccc(CCNC(=O)COc2ccccc2)cc1 | 20.6 | 68.2 | 24.6 | 71
COc1ccc(CCNC(=O)Cc2cccc3ccccc23)cc1 | 24.1 | 76.9 | 25.1 | 69
CN(C)C(=N)NC(=N)N [METFORMIN] | 23.9 | – | 27.2 | –
